Measured values taken from ChEMBL document CHEMBL2375304, “Synthesis and anticancer activity of novel 2-pyridyl hexahyrocyclooctathieno[2,3-d]pyrimidine derivatives” (2013).

Legend:
Assay type in all cases: functional
DU-145 = test: Growth inhibition of human DU145 cells after 48 hrs by Sulforhodamine B assay; conditions: DU-145, 48 h
Summary of the method: (§1)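 Five-concentration SRB assay using 10-fold or ½-log serial dilutions from a DMSO stock. Exposure is 48 h at 37 °C in 5% CO2 after 24 h preincubation. TCA fixation is followed by SRB staining and a reading at 515 nm. Percentage growth is computed from time-zero, control and treated absorbances. GI50 is the concentration where [(Ti−Tz)/(C−Tz)]×100 = 50, read from the plot against log concentration.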

RXF 393 = test: Growth inhibition of human RXF393 cells after 48 hrs by Sulforhodamine B assay; conditions: RXF 393, 48 h
Summary of the method: (§2)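 Cells were preincubated 24 h at 37 °C, 5% CO2, and a time-zero plate was TCA-fixed. Five concentrations were made by serial dilution from a DMSO stock (400-fold the top concentration) and incubated 48 h. Adherent cells were fixed with 10% final TCA and suspension cells with 16%. Plates were stained with 0.4% SRB and read at 515 nm. GI50 is the concentration giving 50% reduction in net protein increase versus control.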

786-0 = test: Growth inhibition of human 786-0 cells after 48 hrs by Sulforhodamine B assay; conditions: 786-0, 48 h; summary of the method: as §1
A498 = test: Growth inhibition of human A498 cells after 48 hrs by Sulforhodamine B assay; conditions: A498, 48 h; summary of the method: as §1
OVCAR-8 = test: Growth inhibition of human OVCAR8 cells after 48 hrs by Sulforhodamine B assay; conditions: OVCAR-8, 48 h; summary of the method: as §2
OVCAR-5 = test: Growth inhibition of human OVCAR5 cells after 48 hrs by Sulforhodamine B assay; conditions: OVCAR-5, 48 h; summary of the method: as §2
LOX IMVI = test: Growth inhibition of human LOXIMVI cells after 48 hrs by Sulforhodamine B assay; summary of the method: as §1
SNB-75 = test: Growth inhibition of human SNB75 cells after 48 hrs by Sulforhodamine B assay; conditions: SNB-75, 48 h; summary of the method: as §2
[1] = Growth inhibition of human HCC2998 cells after 48 hrs by Sulforhodamine B assay; conditions: HCC 2998, 48 h; summary of the method: as §1
NCI-H460 = test: Growth inhibition of human NCI-H460 cells after 48 hrs by Sulforhodamine B assay; conditions: NCI-H460, 48 h; summary of the method: as §2
NCI-H23 = test: Growth inhibition of human NCI-H23 cells after 48 hrs by Sulforhodamine B assay; conditions: NCI-H23, 48 h; summary of the method: as §2

Structure (SMILES)	GI50 (DU-145)	GI50 (RXF 393)	GI50 (786-0)	GI50 (A498)	GI50 (OVCAR-8)	GI50 (OVCAR-5)	GI50 (LOX IMVI)	GI50 (SNB-75)	GI50 [1]	GI50 (NCI-H460)	GI50 (NCI-H23)
c1ccc(-c2nc(N3CCOCC3)c3c4c(sc3n2)CCCCCC4)nc1	6.92 µM	8.32 µM	11.7 µM	1.66 µM	5.13 µM	10.2 µM	5.25 µM	7.08 µM	6.92 µM	5.89 µM	6.03 µM
CN1CCN(c2nc(-c3ccncc3)nc3sc4c(c23)CCCCCC4)CC1	12.6 µM	4.07 µM	4.79 µM	1.05 µM	12.3 µM	10.7 µM	8.32 µM	1.38 µM	3.89 µM	13.5 µM	11.5 µM
COc1ccc(N2CCN(c3nc(-c4ccccn4)nc4sc5c(c34)CCCCCC5)CC2)cc1	28.2 µM	> 100 µM	8.51 µM	3.31 µM	5.25 µM	51.3 µM	6.31 µM	26.3 µM	10.2 µM	4.68 µM	17 µM
NNc1nc(-c2ccccn2)nc2sc3c(c12)CCCCCC3	9.55 µM	6.76 µM	5.62 µM	1.86 µM	4.37 µM	8.71 µM	6.17 µM	12.6 µM	8.32 µM	4.17 µM	8.91 µM
O=c1[nH]c(-c2ccccn2)nc2sc3c(c12)CCCCCC3	6.76 µM	7.41 µM	5.62 µM	1.32 µM	4.37 µM	91.2 µM	1.1 µM	85.1 µM	26.3 µM	1.91 µM	11 µM
O=c1[nH]c(-c2ccncc2)nc2sc3c(c12)CCCCCC3	> 100 µM	> 100 µM	> 100 µM	> 100 µM	> 100 µM	> 100 µM	> 100 µM	2.69 µM	> 100 µM	> 100 µM	> 100 µM
